Screening results (PubChem)
Myeloid diff MLP = myeloid differentiation induction; ER-HoxA9 myeloid progenitors, lysozyme-GFP differentiation, flow cytometry; calls only at 10 µM; hit rate 1% among 360,000;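 active = normalized GFP-positive differentiation at or above the plate's own cutoff, the solvent-only control mean plus 3 SD; inconclusive = no clear call, values can overlap the other calls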;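 note: cells exposed to compound for four days before flow analysis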
ATG4B inh = inhibitors of human ATG4B cysteine protease. inhibition, % at 8.33 µM. hit rate 0.51% among 340,000. Q9Y4P1. AID 504462. ATG4B cleavage of LC3-PLA2, NBD-HPC fluorescence, 1 h; in the data active = inhibition above about 40%
Target sequence (Q9Y4P1 whole entry, looked up): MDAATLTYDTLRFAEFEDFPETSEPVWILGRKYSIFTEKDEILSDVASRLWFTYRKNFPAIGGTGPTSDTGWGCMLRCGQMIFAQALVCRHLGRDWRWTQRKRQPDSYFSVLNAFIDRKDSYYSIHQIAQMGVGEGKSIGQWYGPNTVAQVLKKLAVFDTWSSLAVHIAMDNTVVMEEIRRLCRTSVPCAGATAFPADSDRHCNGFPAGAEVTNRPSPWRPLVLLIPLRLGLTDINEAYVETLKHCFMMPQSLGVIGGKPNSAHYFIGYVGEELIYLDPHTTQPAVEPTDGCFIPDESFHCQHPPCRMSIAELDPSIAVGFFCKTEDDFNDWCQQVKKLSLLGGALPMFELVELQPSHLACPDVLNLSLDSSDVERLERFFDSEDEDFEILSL
Granule exo inh = lytic granule exocytosis inhibition. TALL-104 LAMP-1 surface exposure, flow cytometry; cells stimulated with thapsigargin and PMA. inhibition, % at 10 µM. hit rate 0.66% among 360,000;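 active = inhibition above about 55%, limit read from the data; inconclusive = no clear call, values can overlap the other calls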
ABCB6 inh MLPCN = blocks the human ABCB6 transporter; Q9NP58; K562-ABCB6 porphyrin accumulation, flow cytometry, 1 h; hits give low values; fluorescence ratio to DMSO, % at 10 µM; hit rate 0.19% among 360,000;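 active = fluorescence ratio to DMSO below 75%, the collection mean minus 3 SD; inconclusive = too few cells collected in the well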;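 note: signal is porphyrin accumulated inside mitochondria; 100% equals median channel fluorescence of DMSO control wells; lower ratio means ABCB6 inhibition with less porphyrin fluorescence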
NRP1-CendR mod = NRP-1/CendR interaction modulation; O14786; hit rate 0.85% among 360,000; FAM-RPARPAR peptide binding to NRP-1, fluorescence polarization; inhibition, % at 25 µM; AID 602438;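 active = inhibition or corrected inhibition above about 18%, plus a signal ratio from 0.5 to 1.5, limit read from the data, passing the limit was not always enough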
Arr AP2 block = blocks beta-arrestin peptide binding to AP2 adaptin; FITC-arrestin peptide / GST-AP2 beads, flow cytometry; AP2 beta2 appendage carries R879A mutation; inhibition, % at 10 µM; hit rate 0.31% among 340,000; AID 504490;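 active = inhibition above a set limit, near 3 SD of compounds lacking own fluorescence, cut at about 54% in these data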;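 note: plate controls were DMSO wells for no effect and 5 µM unlabelled arrestin peptide for full effect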
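System: GST-AP2 R879A glutathione beads; medium: PBS, Tween 20 0.05%, BSA 0.1%; reagent: fluorescein-tagged arrestin peptide at 50 nM final; schedule: pre-incubation 12 min, peptide binding 1 h, room temperature; detection: flow cytometry, FL1 (488/535 nm); read-out: inhibition as reduced fluorescein signal on beads, percent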
Starred values were filed as active, the others as inactive; i = inactive; ? = inconclusive; / = not tested or not shown; + = active, no number. Compounds with a hit are over-represented: about 3.3% of the library has one in this group of screens.

SMILES	Myeloid diff MLP	ATG4B inh	Granule exo inh	ABCB6 inh MLPCN	NRP1-CendR mod	Arr AP2 block
CCCCn1c(-c2cccs2)nc2oc3ccccc3c(=O)c2c1=O	i	2.5	-4.0	95.0	20.0*	-9.6
Cn1nnnc1Sc1c(Cl)cccc1[N+](=O)[O-]	i	2.3	3.0	98.0	-9.6	2.3
O=C1CC(Cc2ccc(Cl)cc2)C(=O)N1c1ccccn1 (stereo unspecified)	i	1.0	-1.0	73.0*	-13.4	16.0
CC(C)(C)c1nc2c(s1)CCc1onc(-c3ccc(Cl)cc3)c1-2	i	-11.4	-5.0	97.0	12.4	-12.4
CC(NC(=O)/C(C#N)=C1\N=C(NC(=O)c2cccs2)c2ccccc21)c1ccccc1 (stereo unspecified)	+	-11.3	-0.1	203.0	-109.9	0.1
Cn1c(=O)c2ccccc2n(CC(=O)NC2CCCC2)c1=O	i	-18.0	-6.6	98.0	3.8	5.7
CCNC(=S)N1CCn2c(nc3ccccc32)C1	i	3.8	-5.7	97.0	8.1	-9.9
N#Cc1ccc(N[C@@H]2CCN3C(=O)c4ccccc4[C@@H]3C[C@H]2O)cc1	+	2.4	0.3	105.0	-20.1	0.2
Cn1c(=O)c([N+](=O)[O-])c(Cl)c2ccccc21	?	3.5	71.4*	105.0	-8.7	-3.5
O=c1cc(CSc2nc3ccccc3[nH]2)c2ccccc2[nH]1	i	-9.9	-2.9	105.0	10.7	-2.4
c1ccc(-c2cn(-c3ccccc3)c3[n+]2CCS3)cc1	+	-4.2	-1.9	98.0	-5.4	-23.5
COc1ccccc1C(c1c(O)nc(SC)[nH]c1=O)c1c(O)nc(SC)[nH]c1=O	i	1.1	-9.5	101.0	-1.4	39.9
CCN(CC)S(=O)(=O)c1ccc2c(c1)N(CC(=O)Nc1ccc(NC(C)=O)cc1)C(=O)CO2	i	5.0	-2.3	97.0	-4.0	7.7
O=C(Nc1ccccc1)c1cccc2c(-c3cccnc3)coc12	i	/	4.2	97.0	-10.6	/
C=CCNc1nc(NCCOC)c2sc(-c3ccccc3)cc2n1	i	/	1.1	89.0	0.0	/
O=c1cc(C(F)(F)F)nc(-c2cccnc2)[nH]1	i	0.2	-2.3	102.0	0.9	4.4
CCOc1ccc(N=c2scc(-c3ccccc3)n2CCO)cc1	i	10.5	-0.8	92.0	-20.6	6.1
COc1nnc(-c2ccc(C(=O)N3C[C@@H]4C[C@H](C3)c3cccc(=O)n3C4)cc2)c2ccccc12	i	-12.9	-0.7	102.0	19.2*	2.6
CC(C)C[C@H](NC(=O)OC(C)(C)C)c1nnc(SCc2cccc(F)c2)o1	i	2.7	-2.3	98.0	44.2*	12.4
COc1ccc2[nH]c(=O)c(CN(C(=O)C(C)C)c3ccccc3OC)cc2c1	+	-12.5	13.2	102.0	-10.2	-8.5
CCCn1c(N)c(N(CCOC)C(=O)c2ccc([N+](=O)[O-])c(C)c2)c(=O)[nH]c1=O	i	-0.6	1.9	96.0	0.1	9.8
O=C1NC[C@@H](c2ccccc2)OC(=O)[C@@H](Cc2ccc(F)cc2)CC/C=C/C[C@@H]1CC(=O)N(CCO)Cc1ccccc1	?	9.4	-18.9	92.0	30.8*	/
Cc1nn(C(C)C(=O)NCc2ccccc2Cl)c(=O)c2c1sc1ccccc12 (stereo unspecified)	i	31.1	81.7*	99.0	6.3	-6.4
COc1cc(/C=c2\sc3n(c2=O)C(c2ccccc2)C(c2ccccc2)=NN=3)ccc1O (stereo unspecified)	+	-13.7	1.1	120.0	-54.6	-0.4
Cc1ccc(C[n+]2ccccc2)cc1	+	-4.4	50.5	94.0	12.6	0.3
CCOC(=O)C1(Cc2cccc(OC)c2)CCN(Cc2ccc(OC)c(O)c2)CC1	i	9.8	-0.3	98.0	0.5	0.3
CC(=O)N1CCN(c2ccc(C(N)=O)cc2[N+](=O)[O-])CC1	i	-21.7	0.0	88.0	-1.3	1.6
O=S(=O)(NCc1ccccc1)NCc1ccccc1F	i	0.1	-8.2	96.0	0.9	3.6
